Rows were chosen to be rich in hits. Some 2.6% of all compounds tested hit in one or more screens of this group.
CHO parental Ca – ATP-evoked calcium signal inhibitors, parental CHO, primary screen, counter-screen for OX1R antagonist project, cell-based, fluorescence, Fluo-8 calcium dye; parental CHO-K1, ATP-induced calcium, Fluo-8 fluorescence; inhibition, % at 5.6 µM; hit rate 0.63% among 330,000; AID 463079, 2010;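 active = inhibition above that plate's mean sample inhibition plus 3 SD, cut at about 26% in these data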;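 note: 0% = ATP-challenged DMSO wells and 100% = DMSO wells without ATP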
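Material: Parental CHO cells | Reagent: ATP | Compound dosing: Single nominal dose of 5.6 µM per compound | Detection: Intracellular calcium via Fluo-8 no-wash fluorescent dye | Read-out: % inhibition of ATP-induced calcium mobilization | Benchmarks: Low control ATP plus DMSO, high control DMSO only | Replicates: Singlicate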
OX1R antag-1 – OX1R (HCRTR1) antagonists, primary screen, fluorescence, CHO/OX1R cells, Fluo-8 calcium, orexin A. Fluo-8 calcium fluorescence. inhibition, % at 5 µM. hit rate 0.43% among 330,000. Orexin/Hypocretin receptor type 1 (Homo sapiens), O43613. AID 434989, 2010;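 active = inhibition above its plate's threshold, mean inhibition of all tested compounds on the plate plus 3 SD, cut at about 37% in these data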;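 note: 0% = orexin A challenge wells and 100% = SB-334867-A antagonist wells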
OX1R antag-2 – antagonists of human orexin 1 receptor (OX1R); Orexin/Hypocretin receptor type 1 (Homo sapiens), O43613; OX1R-expressing cells, FRET antagonist read-out; inhibition, % at 6.6 µM; hit rate 1.8% among 330,000; AID 485270, 2010; in the data active = inhibition mostly above about 38%, no sharp cut-off; inactive = mostly below about 40%;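 note: 0% = agonist challenge alone and 100% = reference antagonist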
OXTR potentiator – human OXTR potentiators, primary screen, fluorescence, CHO-OTR cells, Fluo-8 calcium; Fluo-8 calcium fluorescence, potentiator mode; 0% = oxytocin EC15, 100% = EC100; activation, % at 3 µM; hit rate 0.061% among 320,000; AID 2445, 2010;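 active = activation above that plate's cutoff, the mean activation of tested compounds plus 3 SD, cut at about 6.6% in these data, passing the limit was not always enough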;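 note: 100% uses oxytocin at 75 nM as the full agonist control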
Target sequence (P30559 whole entry, looked up): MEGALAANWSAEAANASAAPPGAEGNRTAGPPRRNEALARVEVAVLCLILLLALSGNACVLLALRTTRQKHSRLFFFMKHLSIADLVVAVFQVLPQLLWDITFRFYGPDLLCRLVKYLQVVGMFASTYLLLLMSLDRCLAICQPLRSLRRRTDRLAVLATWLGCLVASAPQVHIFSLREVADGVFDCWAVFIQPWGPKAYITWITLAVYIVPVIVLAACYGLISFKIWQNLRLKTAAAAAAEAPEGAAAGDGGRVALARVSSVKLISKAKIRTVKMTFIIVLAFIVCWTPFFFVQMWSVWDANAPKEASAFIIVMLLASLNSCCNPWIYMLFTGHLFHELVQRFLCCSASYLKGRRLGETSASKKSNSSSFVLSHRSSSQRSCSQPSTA
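Assay system: CHO cell line stably expressing human OTR | Also added: Oxytocin at about EC15, sub-maximal agonist stimulus | Times: Compound 6 min at room temperature before oxytocin, 100 s read | Measured by: Fluo-8 intracellular calcium fluorescence, ex 470-495, em 515-575 nm | Controls: EC15 oxytocin alone as 0%, 75 nM oxytocin as 100%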
OXTR ag – human OXTR agonists, primary screen, fluorescence, CHO-OTR cells, Fluo-8 calcium; Oxytocin receptor (Homo sapiens), P30559; Fluo-8 calcium fluorescence; normalized: DMSO 0%, oxytocin 100%; activation, % at 3 µM; hit rate 0.32% among 320,000; AID 2435, 2010;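 active = activation above the mean of all tested compounds plus 3 SD, cutoff set per screening run, cut at about 20% in these data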;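 note: peak over basal fluorescence ratio from a 100 s FLIPR kinetic read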
V1R ag counter – agonists of human V1a receptor, primary screen, counter-screen for OXTR agonist project, fluorescence, CHO-V1R cells. Vasopressin V1a receptor (Homo sapiens), P37288. Fluo-8 calcium fluorescence, agonist mode; 0% DMSO, 100% 3 nM vasopressin. activation, % at 3 µM. hit rate 0.25% among 320,000. AID 2797, 2010;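 active = activation above the mean activation of all tested compounds plus 3 SD, per screening run, cut at about 20% in these data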;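 note: signal is peak over basal fluorescence ratio across a 100 second FLIPR read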
Numbers without * were called inactive; . = not tested or not shown.

SMILES	CHO parental Ca	OX1R antag-1	OX1R antag-2	OXTR potentiator	OXTR ag	V1R ag counter
O=C(CN1CCCCCC1)NCC1CCCO1 (centres undefined)	1.2	-6.5	5.6	-2.4	1.8	0.7
O=C(Nc1nccs1)c1ccc(COc2ccccc2Cl)o1	-15.7	-27.4	32.2	-27.5	-1.2	0.4
Cc1nc(SCc2nc3cc(Cl)c(F)cc3[nH]2)c2oc3ccccc3c2n1	0.6	33.2	52.7*	-8.3	-0.8	4.1
COc1ccc(CNC(=O)c2ccccc2NC(=O)C2=CSCCO2)c(OC)c1	-10.0	-16.6	17.5	-0.8	-1.9	-0.4
O=C(O)c1cccc(NC(=O)c2cn(-c3ccccc3)nc2-c2ccncc2)c1	5.6	4.1	4.7	2.3	-0.6	0.0
Cc1ccc(SCc2c(C(=O)N/N=C/c3ccoc3)nnn2-c2nonc2N)cc1	-18.7	20.0	44.8*	-6.9	2.0	5.8
COc1cc(-c2noc(-c3cccs3)n2)cc(OC)c1OC	-23.7	-13.2	48.3*	4.3	-2.5	-1.0
Cc1c(C(=O)c2ccc([N+](=O)[O-])cc2)c(=O)n(C)c(=O)n1C	-6.2	-8.9	73.8*	-0.9	0.8	1.1
Cc1onc(-c2ccccc2)c1C(=O)NNC(=S)NC(=O)c1ccc2c(c1)OCO2	15.3	-2.3	1.9	-18.9	27.2*	53.0*
CCOc1ccc(N(CC(=O)Nc2cccc(OC)c2)S(=O)(=O)c2c(C)noc2C)cc1	-0.1	-23.4	11.8	-8.0	-0.8	0.4
CC1(c2ccc(OC(F)F)cc2)NC(=O)N(CC(=O)Nc2ccc(S(N)(=O)=O)cc2)C1=O (centres undefined)	-6.2	-4.7	5.5	-13.8	-1.4	0.0
O=[N+]([O-])C(=C1SCCS1)C(=C(Cl)Cl)N1CCCCC1	-2.8	-28.5	15.6	-21.6	-2.9	-0.7
CSc1ncccc1C(=O)Nc1nc2ccc(S(C)(=O)=O)cc2s1	-7.8	-9.5	27.6	1.0	1.9	1.4
CC1CN(CCOc2ccccc2C(C)C)CC(C)O1 (centres undefined)	-18.5	-11.2	11.6	-0.3	-1.3	-0.5
COC(=O)c1cccc(NC(=O)Nc2ccc(Cl)c(Cl)c2)c1	22.7	66.7*	69.0*	-13.0	16.6	11.2
O=C1N=c2ccccc2=C1c1sc(Nc2cccc(O)c2)nc1O	-8.9	1.0	54.3*	-15.8	-1.8	-1.1
CCOC(=O)c1nc(C)n(-c2ccc([N+](=O)[O-])cc2)n1	2.8	-31.5	48.6*	-3.4	0.2	0.9
O=C(CN1C(=O)NC2(CCCCCC2)C1=O)c1cccs1	-6.8	0.8	1.9	-0.6	0.6	0.2
CCC(CO)Oc1cc(NCc2ccc(O)cc2)c2ncn(C(C)C)c2c1 (centres undefined)	-14.3	-23.8	1.9	0.2	0.8	0.7
C=CCC[C@@H](Cc1ccc(F)cc1)C(=O)OC[C@@H](NC(=O)[C@@H](CC=C)CC(=O)N[C@H](CO)Cc1ccccc1)C(C)(C)C	-11.2	-16.8	5.2	-8.1	-0.4	0.1
O=C(COc1ccc(Br)cc1)Nc1ccncc1	10.3	18.5	21.9	-23.2	5.5	6.3
Nc1cc(-c2ccc(Cl)cc2)nn1S(=O)(=O)c1ccccc1	48.4*	-13.1	25.0	-8.1	-0.7	-1.6
COc1ccc(S(=O)(=O)N(C)C[C@H]2Oc3c(NC(=O)C4CCCCC4)cccc3C(=O)N([C@H](C)CO)C[C@@H]2C)cc1	-20.7	-17.1	8.4	-6.0	-0.8	0.8
COc1ccc(N=C2SCC(=O)N2CCc2ccc(OC)c(OC)c2)cc1	-17.1	-16.9	15.4	-5.8	0.9	1.6
Cc1ccc(Nc2nc(-c3cccnc3)cs2)cc1C	-32.1	-39.0	57.8*	-10.3	-2.5	-0.6
SMILES	CHO parental Ca	OX1R antag-1	OX1R antag-2	OXTR potentiator	OXTR ag	V1R ag counter
CC(=O)Nc1ccc(SCC(=O)Nc2ccccc2N2CCOCC2)cc1	-13.6	-4.3	8.1	-0.1	2.1	1.2
Cc1cc2occ(CC(=O)N(C)CC(=O)Nc3ccccc3Br)c2cc1C	-16.2	5.0	68.2*	-5.0	-0.9	-0.2
CCCC(=O)Nc1cccc(NC(=O)c2ccc([N+](=O)[O-])cc2Cl)c1	-8.0	-23.4	62.3*	-5.4	1.3	3.1
CCn1cc(Cl)c(C(=O)N2N=C(c3ccc4ccccc4c3)CC2c2ccccc2O)n1 (centres undefined)	60.4*	12.4	3.6	-7.2	2.0	2.1
CCCc1cc(C(=O)Nc2ccc(C(C)=O)cc2)no1	28.3*	-12.1	12.1	-1.9	-0.6	0.5
CN(CC(=O)Nc1ccc(Cl)cc1)C(=O)c1cccc(S(=O)(=O)N2CCN(Cc3ccccc3)CC2)c1	37.1*	32.2	35.8	-17.6	12.0	12.0
O=C(O)c1ccc(S(=O)(=O)c2ccc([N+](=O)[O-])cc2[N+](=O)[O-])cc1	1.1	-7.1	56.8*	-15.0	0.2	-0.1
CC(C)c1ccc(C(=O)CN2C(=O)NC3(CCc4ccccc43)C2=O)cc1 (centres undefined)	-37.2	11.6	5.7	-8.0	-1.4	1.6
COc1ccc(CCN=c2c([N+](=O)[O-])nn(-c3cccc(C)c3)n2O)cc1OC	-21.1	-29.7	74.7*	4.0	2.2	1.3
O=C(NCCc1c[nH]c2ccccc12)OCCCCOC(=O)NCCc1c[nH]c2ccccc12	30.8	60.8*	60.7*	-22.4	10.3	9.1
COc1cc(/C=N/NC(=O)c2cc(-c3ccccc3)nc3ccccc23)ccc1O	-46.1	2.8	17.1	-14.4	-0.5	2.6
CC(=O)N1CCN(C(=O)c2ccc(NS(=O)(=O)c3ccc4[nH]c(=O)[nH]c4c3)cc2)CC1	-5.2	-4.2	10.7	-8.0	0.3	0.0
CN(C)S(=O)(=O)N1C(=O)c2ccccc2C1=O	-0.2	-26.6	9.5	-3.8	1.0	0.7
CC1(C)OC(=O)C(=NNc2ccccc2)C(=O)O1	3.8	4.0	51.8	1.8	1.0	1.4
CCCCc1nnc(SCC(=O)Nc2nccs2)n1C	7.8	-14.0	5.6	1.3	-0.5	-0.2
c1ccc(-c2cc3nccc(-c4ccccn4)n3n2)cc1	-0.3	-5.3	48.4*	-1.5	-1.2	-0.4
COc1ccc(-n2nnnc2CNC(=O)C2CC(=O)N(c3ccc(Cl)cc3)C2)cc1 (centres undefined)	-28.6	-20.0	11.2	-5.2	-1.1	-0.7
Cc1cccc(-c2noc(CN(C(=O)c3ccc4c(c3)OCO4)C(C)C)n2)c1	-20.4	10.1	69.4*	-11.4	-0.5	0.3

Assay outcomes deposited in PubChem BioAssay by The Scripps Research Institute Molecular Screening Center.
